The text below walks through data of ChEMBL document CHEMBL3085773, “A general method for making peptide therapeutics resistant to serine protease degradation: application to dipeptidyl peptidase IV substrates” (J Med Chem, 2013).

Holding throughout (assay type): ADME
Data set [1] has as its target T1, Trypsin (Sus scrofa, UniProt P00761). The experiment in a line: Stability of the compound assessed as porcine pancreatic trypsin-mediated compound degradation at 0.1 mM after 8 hrs by reverse-phase HPLC/MS analysis. The following applies: pig, isolated protein, 100 µM.
Data set [2] deals with DPP4 (dipeptidyl peptidase 4) (Sus scrofa, UniProt P22411). The experiment in a line: Stability of the compound assessed as porcine DPP4-mediated compound degradation measured intact level at 0.1 mM measured at 30 mins by reverse-phase HPLC/MS analysis. The following applies: pig, read-out: Stability. Summed up:
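Synthetic hexapeptides (0.1 mM) incubated at 37 °C with 10 mU/mL DPP IV purified from porcine kidney in 50 mM HEPES, 0.14 M NaCl, pH 8.0; intact peptide by HPLC-MS, expressed as percent of time-zero value.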

Data set [3] concerns the target T1, Trypsin. The data set can be described thus: Stability of the compound assessed as half life of porcine pancreatic trypsin-mediated compound degradation at 0.1 mM by reverse-phase HPLC/MS analysis. The following applies: pig.
Data set [4] addresses alpha-lytic protease (alpha-LP) (Lysobacter enzymogenes, UniProt P00778). The data set can be described thus: Stability of the compound assessed as half life of Lysobacter enzymogenes alpha-LP-mediated compound degradation at 0.1 mM by reverse-phase HPLC/MS analysis.
A further data set addresses Dipeptidyl peptidase 4 (Homo sapiens, UniProt P27487). The data set can be described thus: Stability of the compound assessed as recombinant human DPP4-mediated compound degradation at 0.1 mM measured after 24 hrs by reverse-phase HPLC/MS analysis. The following applies: 100 µM. Summed up:
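GLP-1 peptides (0.1 mM) incubated at 37 °C with recombinant human DPP IV in 50 mM HEPES, 0.14 M NaCl, pH 8.0, up to 24 h; acid-quenched samples analysed by RP-HPLC-MS for intact peptide.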

A further data set addresses Alpha-lytic protease (Lysobacter enzymogenes, UniProt P00778). The data set can be described thus: Stability of the compound assessed as Lysobacter enzymogenes alpha-LP-mediated compound degradation at 0.1 mM after 5 hrs by reverse-phase HPLC/MS analysis. The note with it: 100 µM.

Square brackets hold non-standard residues; d marks the D form. Peptide text beside a SMILES is read from it. ξ: configuration not given here. ξTle = CC(C)(C)C(N)C(=O)O

T1 sequence (P00761 whole entry): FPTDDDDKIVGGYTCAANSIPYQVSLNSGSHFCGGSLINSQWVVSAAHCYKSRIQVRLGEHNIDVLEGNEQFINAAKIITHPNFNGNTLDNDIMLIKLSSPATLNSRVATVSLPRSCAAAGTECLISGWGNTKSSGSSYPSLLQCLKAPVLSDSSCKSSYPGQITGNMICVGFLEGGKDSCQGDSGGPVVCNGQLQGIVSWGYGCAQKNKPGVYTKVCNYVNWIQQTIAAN
Chain of DPP4 (dipeptidyl peptidase 4) (P22411 whole entry): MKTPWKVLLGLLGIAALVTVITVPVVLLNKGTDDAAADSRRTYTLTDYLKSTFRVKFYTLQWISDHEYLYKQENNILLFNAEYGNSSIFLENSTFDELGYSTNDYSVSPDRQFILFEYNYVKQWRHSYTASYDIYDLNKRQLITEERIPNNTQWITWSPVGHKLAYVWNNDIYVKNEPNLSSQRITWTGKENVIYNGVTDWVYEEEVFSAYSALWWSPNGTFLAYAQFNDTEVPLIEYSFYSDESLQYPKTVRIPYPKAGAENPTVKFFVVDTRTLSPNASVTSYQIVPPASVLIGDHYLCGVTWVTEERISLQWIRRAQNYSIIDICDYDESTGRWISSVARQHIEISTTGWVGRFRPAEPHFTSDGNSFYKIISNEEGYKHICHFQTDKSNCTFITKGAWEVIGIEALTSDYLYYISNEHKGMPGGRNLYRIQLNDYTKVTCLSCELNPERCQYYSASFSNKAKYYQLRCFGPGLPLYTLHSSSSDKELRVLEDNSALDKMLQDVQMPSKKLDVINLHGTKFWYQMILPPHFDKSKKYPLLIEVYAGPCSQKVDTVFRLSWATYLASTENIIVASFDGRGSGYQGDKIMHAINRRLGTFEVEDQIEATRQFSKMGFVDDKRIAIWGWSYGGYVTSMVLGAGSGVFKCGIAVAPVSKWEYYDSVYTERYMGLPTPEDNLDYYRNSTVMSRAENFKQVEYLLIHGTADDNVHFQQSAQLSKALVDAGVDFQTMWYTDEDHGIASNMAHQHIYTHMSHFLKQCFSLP
Chain of Alpha-lytic protease (P00778 whole entry): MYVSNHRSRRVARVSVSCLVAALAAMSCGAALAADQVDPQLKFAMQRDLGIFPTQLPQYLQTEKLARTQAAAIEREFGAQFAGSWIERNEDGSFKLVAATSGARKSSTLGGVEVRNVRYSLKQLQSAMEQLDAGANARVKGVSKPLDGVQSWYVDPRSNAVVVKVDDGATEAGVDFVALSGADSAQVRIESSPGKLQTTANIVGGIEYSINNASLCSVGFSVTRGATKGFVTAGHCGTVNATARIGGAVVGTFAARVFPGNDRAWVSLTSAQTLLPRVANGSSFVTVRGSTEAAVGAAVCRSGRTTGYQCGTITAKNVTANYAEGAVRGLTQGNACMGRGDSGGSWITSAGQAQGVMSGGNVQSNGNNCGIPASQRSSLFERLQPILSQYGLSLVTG
Chain of alpha-lytic protease (alpha-LP) (P00778 whole entry): as above
Chain of Dipeptidyl peptidase 4 (P27487 whole entry): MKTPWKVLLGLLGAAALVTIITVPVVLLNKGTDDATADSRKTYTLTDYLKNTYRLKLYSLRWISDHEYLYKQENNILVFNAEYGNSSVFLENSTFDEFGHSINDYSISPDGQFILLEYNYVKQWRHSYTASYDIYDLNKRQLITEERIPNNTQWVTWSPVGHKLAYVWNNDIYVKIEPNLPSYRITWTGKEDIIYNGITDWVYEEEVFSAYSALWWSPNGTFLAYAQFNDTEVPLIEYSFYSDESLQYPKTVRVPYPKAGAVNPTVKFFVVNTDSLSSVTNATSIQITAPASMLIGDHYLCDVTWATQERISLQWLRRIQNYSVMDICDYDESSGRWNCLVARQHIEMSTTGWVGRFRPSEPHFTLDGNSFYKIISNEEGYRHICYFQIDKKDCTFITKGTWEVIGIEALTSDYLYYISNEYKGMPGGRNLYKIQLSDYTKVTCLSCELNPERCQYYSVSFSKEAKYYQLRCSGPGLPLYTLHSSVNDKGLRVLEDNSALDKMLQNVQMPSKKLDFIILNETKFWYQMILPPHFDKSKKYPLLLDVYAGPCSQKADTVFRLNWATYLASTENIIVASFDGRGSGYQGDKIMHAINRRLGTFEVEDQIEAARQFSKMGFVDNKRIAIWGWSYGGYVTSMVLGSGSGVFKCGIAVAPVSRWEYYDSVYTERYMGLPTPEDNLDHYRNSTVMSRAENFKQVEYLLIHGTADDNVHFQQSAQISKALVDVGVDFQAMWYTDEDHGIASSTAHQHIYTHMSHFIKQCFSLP

With `CC(C)C[C@H](NC(=O)[C@@H](N)CC(C)C)C(=O)N1CCC[C@H]1C(=O)N[C@@H](CCCNC(=N)N)C(=O)NC(C(=O)N[C@@H](C)C(=O)N[C@@H](CC(N)=O)C(=O)NCC(=O)N[C@@H](CO)C(=O)N[C@@H](CO)C(=O)N[C@@H](Cc1ccccc1)C(=O)N[C@H](C(=O)N[C@H](C(=O)N[C@H](C(=O)O)C(C)C)[C@@H](C)O)C(C)C)C(C)(C)C` (stereo partly specified) (H-LLPR[ξTle]ANGSSFVTV-OH), the Stability result on Trypsin [1] was “Stable”. In the case of `CC(C)C[C@H](NC(=O)[C@@H]1CCCN1C(=O)[C@H](C)N)C(=O)N[C@@H](CO)C(=O)N[C@@H](Cc1c[nH]c2ccccc12)C(=O)N[C@@H](CO)C(=O)O` (H-APLSWS-OH), the remaining at 0.5 h, 100 µM in data set [2] is less than 70%. The half-life is the time in which the quantity being followed falls by half. In the case of `CC(C)C[C@H](NC(=O)[C@@H](N)CC(C)C)C(=O)N1CCC[C@H]1C(=O)N[C@@H](CCCNC(=N)N)C(=O)N[C@H](C(=O)N[C@@H](C)C(=O)N[C@@H](CC(N)=O)C(=O)NCC(=O)N[C@@H](CO)C(=O)N[C@@H](CO)C(=O)N[C@@H](Cc1ccccc1)C(=O)N[C@H](C(=O)N[C@H](C(=O)N[C@H](C(=O)O)C(C)C)[C@@H](C)O)C(C)C)C(C)C` (H-LLPRVANGSSFVTV-OH), the half-life at 100 µM (at Trypsin [3]; in data set [4]) was 24 min throughout. Take `CC[C@H](C)[C@H](NC(=O)[C@H](Cc1ccccc1)NC(=O)[C@H](CCC(=O)O)NC(=O)[C@H](CCCCN)NC(=O)[C@H](C)NC(=O)[C@H](C)NC(=O)[C@H](CCC(N)=O)NC(=O)CNC(=O)[C@H](CCC(=O)O)NC(=O)[C@H](CC(C)C)NC(=O)[C@H](Cc1ccc(O)cc1)NC(=O)[C@H](CO)NC(=O)[C@H](CO)NC(=O)[C@@H](NC(=O)[C@H](CC(=O)O)NC(=O)[C@H](CO)NC(=O)[C@@H](NC(=O)[C@H](Cc1ccccc1)NC(=O)[C@@H](NC(=O)CNC(=O)C(NC(=O)[C@H](C)NC(=O)[C@@H](N)Cc1cnc[nH]1)C(C)(C)C)[C@@H](C)O)[C@@H](C)O)C(C)C)C(=O)N[C@@H](C)C(=O)N[C@@H](Cc1c[nH]c2ccccc12)C(=O)N[C@@H](CC(C)C)C(=O)N[C@H](C(=O)N[C@@H](CCCCN)C(=O)NCC(=O)N[C@@H](CCCN=C(N)N)C(N)=O)C(C)C` (stereo partly specified): the Stability entry at Dipeptidyl peptidase 4 is recorded as “Stable”.

Take `CC(C)C[C@H](NC(=O)[C@@H](N)CC(C)C)C(=O)N1CCC[C@H]1C(=O)N[C@@H](CCCNC(=N)N)C(=O)N[C@H](C(=O)N[C@@H](C)C(=O)NC(C(=O)NCC(=O)N[C@@H](CO)C(=O)N[C@@H](CO)C(=O)N[C@@H](Cc1ccccc1)C(=O)N[C@H](C(=O)N[C@H](C(=O)N[C@H](C(=O)O)C(C)C)[C@@H](C)O)C(C)C)C(C)(C)C)C(C)C` (stereo partly specified) (H-LLPRVA[ξTle]GSSFVTV-OH): the Stability entry at Alpha-lytic protease is given as “Stable”.
